We go through eleven molecules from ChEMBL document CHEMBL4145558, “Structure-Activity Relationship Study on Odoamide: Insights into the Bioactivities of Aurilide-Family Hybrid Peptide-Polyketides” (ACS Med Chem Lett, 2018).

As usually defined, the pIC50 is the IC50 on a negative log10 scale, so that one unit is a factor of ten.

One data set relates to A549. In words: Cytotoxicity against human A549 cells assessed as inhibition of cell growth after 72 hrs by MTS assay. As to conditions: A549, 72 h. The class given is functional, cell-based. The method, boiled down: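 A549 cells exposed to each peptide for 72 h; growth read by MTS assay. IC50 taken as the concentration giving 50% growth inhibition, n = 3.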
A general note: Tetrazolium assays rely on reduction of a dye to a coloured formazan, in cell work by metabolically active cells.

A short description of data set [1]: Protein binding in 10% fetal bovine serum at 1 uM after 4 hrs in presence of cell culture medium by rapid equilibrium dialysis based LC-MS/MS analysis. As to conditions: cattle, 10% fetal bovine serum in cell culture medium; read-out: PB (converted). Format: ADME, cell-free, Bos taurus. A digest of the protocol: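 Peptides tested in cell culture medium supplemented with 10% (v/v) fetal bovine serum. The ratio of unbound peptide was determined.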
A general note: Equilibrium dialysis compares concentrations on both sides of a semipermeable membrane.

Data set [2] can be described thus: Permeability of the compound in pH 7.4 phosphate buffer solution after 4 hrs by LC-MS/MS based PAMPA assay. Format: ADME. As to conditions: read-out: permeability. A digest of the protocol:
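PAMPA run at pH 7.4, under the in vitro bioassay conditions.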
A general note: The PAMPA barrier holds no transporters, so it reflects passive diffusion.

pIC50: −log10 of the molar value.

`CCC[C@H](C)[C@H]1OC(=O)[C@H](C)N(C)C(=O)[C@H]([C@@H](C)CC)NC(=O)CN(C)C(=O)[C@@H](Cc2ccccc2)N(C)C(=O)[C@H](C)NC(=O)[C@@H]([C@@H](C)CC)OC(=O)/C(C)=C/C[C@H](O)[C@@H]1C`: in the data set with A549, the pIC50 is 8.38. The fraction unbound at 4 h, 1 µM in data set [1] was 0.241. For the same molecule, in data set [2], the Papp at 4 h is above 1 ×10⁻⁶ cm/s.

On to `CCC[C@H](C)[C@H]1OC(=O)[C@H](C)N(C)C(=O)[C@H]([C@@H](C)CC)NC(=O)CCN(C)C(=O)[C@@H](Cc2ccccc2)N(C)C(=O)[C@H](C)NC(=O)[C@@H]([C@@H](C)CC)OC(=O)/C(C)=C/C[C@H](O)[C@@H]1C`, for which, in the data set on A549, the pIC50 was 7.13. The Papp at 4 h in data set [2] was above 1 ×10⁻⁶ cm/s.

With `CCC[C@H](C)[C@H]1OC(=O)[C@H](C)N(C)C(=O)[C@H]([C@@H](C)CC)NC(=O)CN(C)C(=O)[C@@H](Cc2ccccc2)NC(=O)[C@H](C)NC(=O)[C@@H]([C@@H](C)CC)OC(=O)/C(C)=C/C[C@H](O)[C@@H]1C`, the negative logarithm of the IC50 (pIC50) in the data set on A549 was 8.27.

For the molecule `CCC[C@H](C)[C@H]1OC(=O)[C@H](C)N(C)C(=O)[C@H]([C@@H](C)CC)NC(=O)CN(C)C(=O)[C@H](Cc2ccccc2)N(C)C(=O)[C@H](C)NC(=O)[C@@H]([C@@H](C)CC)OC(=O)/C(C)=C/C[C@H](O)[C@@H]1C`, the negative logarithm of the IC50 (pIC50) in the data set on A549 was 7.32.

For `CCC[C@H](C)[C@H]1OC(=O)[C@@H](C)N(C)C(=O)[C@H]([C@@H](C)CC)NC(=O)CN(C)C(=O)[C@@H](Cc2ccccc2)N(C)C(=O)[C@H](C)NC(=O)[C@@H]([C@@H](C)CC)OC(=O)/C(C)=C/C[C@H](O)[C@@H]1C`, in the data set on A549, the negative logarithm of the IC50 (pIC50) was 8.72. Besides, the fraction unbound at 4 h, 1 µM in data set [1] was 0.145. The Papp at 4 h in data set [2] was above 1 ×10⁻⁶ cm/s.

With `CCC[C@H](C)[C@H]1OC(=O)[C@H](C)N(C)C(=O)[C@H]([C@@H](C)CC)NC(=O)CN(C)C(=O)[C@@H](Cc2ccccc2)N(C)C(=O)[C@H](C)NC(=O)[C@@H]([C@@H](C)CC)OC(=O)/C(C)=C/C=C/[C@@H]1C`, in the data set on A549, the negative-log IC50 (pIC50) is 7.55.

Consider `CCC[C@H](C)[C@@H](O)[C@@H](C)[C@@H]1C/C=C(\C)C(=O)O[C@H]([C@@H](C)CC)C(=O)N[C@@H](C)C(=O)N(C)[C@H](Cc2ccccc2)C(=O)N(C)CC(=O)N[C@@H]([C@@H](C)CC)C(=O)N(C)[C@@H](C)C(=O)O1`, for which the negative logarithm of the IC50 (pIC50) with A549 was 8.35.

As for `CCC[C@H](C)[C@H]1OC(=O)[C@H](C)N(C)C(=O)[C@@H]([C@@H](C)CC)NC(=O)CN(C)C(=O)[C@@H](Cc2ccccc2)N(C)C(=O)[C@H](C)NC(=O)[C@@H]([C@@H](C)CC)OC(=O)/C(C)=C/C[C@H](O)[C@@H]1C`, the pIC50 in the data set with A549 was 6.19.

For `CCC[C@H](C)[C@H]1OC(=O)[C@H](C)N(C)C(=O)[C@H]([C@@H](C)CC)NC(=O)CN(C)C(=O)[C@@H](Cc2ccccc2)N(C)C(=O)[C@H](C)NC(=O)[C@@H]([C@@H](C)CC)OC(=O)/C(C)=C/C[C@H](OC)[C@@H]1C`, the pIC50 in the data set on A549 was 8.37. The fraction unbound at 4 h, 1 µM in data set [1] was 0.028. Moreover, the Papp at 4 h in data set [2] was above 1 ×10⁻⁶ cm/s.

Regarding `CCC[C@H](C)[C@H]1OC(=O)[C@H](C)N(C)C(=O)[C@H]([C@@H](C)CC)NC(=O)CNC(=O)[C@@H](Cc2ccccc2)N(C)C(=O)[C@H](C)NC(=O)[C@@H]([C@@H](C)CC)OC(=O)/C(C)=C/C[C@H](O)[C@@H]1C`, in the data set with A549, the pIC50 was 7.51. In data set [2], the Papp at 4 h is above 1 ×10⁻⁶ cm/s.

Take `CCC[C@H](C)[C@H]1OC(=O)[C@H](C)N(C)C(=O)[C@H]([C@@H](C)CC)NC(=O)CN(C)C(=O)[C@@H](Cc2ccccc2)N(C)C(=O)[C@@H](C)NC(=O)[C@@H]([C@@H](C)CC)OC(=O)/C(C)=C/C[C@H](O)[C@@H]1C`: in the data set with A549, the pIC50 is 5.81. In addition, the Papp at 4 h in data set [2] was above 1 ×10⁻⁶ cm/s.
